# Experimental data: ChEMBL document CHEMBL3124882, “Semi-synthesis of acylated triterpenes from olive-oil industry wastes for the development of anticancer and anti-HIV agents” (Eur J Med Chem, 2014)
# Calls of active or inactive are those of the source. The rule behind the calls is not given here.
# Key:
# B16-F10 [1] = test: Induction of ROS generation in mouse B16F10 cells at IC50 to 2 X IC50 after 72 hrs by rhodamine123/propidium iodide staining-based FACS analysis; type: functional, cell-based
# How it was run: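 B16F10 cells, 11·10^4 per well, treated 72 h at IC50 or 2×IC50, then given fresh medium with dihydrorhodamine 123 at a final 5 µg/mL for 30 min. Cells washed, resuspended in PBS and read by flow cytometry for Rh123 and PI fluorescence (excitation 500 nm, emission 536 nm). Rh123+ cells scored ROS-positive regardless of PI. Three experiments in duplicate, mean ± S.E.M.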
# B16-F10 [2] = test: Induction of apoptosis in mouse B16F10 cells assessed as necrotic cells at 2 X IC50 after 72 hrs by annexin V-FITC/propidium iodide staining-based FACS analysis (reference value: 4.0 +/- 0.6%); type: functional
# B16-F10 [3] = test: Induction of apoptosis in mouse B16F10 cells assessed as necrotic cells at IC50 after 72 hrs by annexin V-FITC/propidium iodide staining-based FACS analysis (reference value: 4.0 +/- 0.6%); type: functional
# B16-F10 [4] = test: Induction of apoptosis in mouse B16F10 cells assessed as total apoptotic cells at 2 X IC50 after 72 hrs by annexin V-FITC/propidium iodide staining-based FACS analysis (reference value: 13.7 +/- 2.7%); type: functional
# B16-F10 [5] = test: Induction of apoptosis in mouse B16F10 cells assessed as total apoptotic cells at IC50 after 72 hrs by annexin V-FITC/propidium iodide staining-based FACS analysis (reference value: 13.7 +/- 2.7%); type: functional
# B16-F10 [6] = test: Induction of apoptosis in mouse B16F10 cells assessed as late apoptotic cells at 2 X IC50 after 72 hrs by annexin V-FITC/propidium iodide staining-based FACS analysis (reference value: 9.8 +/- 2.2%); type: functional
# B16-F10 [7] = test: Induction of apoptosis in mouse B16F10 cells assessed as late apoptotic cells at IC50 after 72 hrs by annexin V-FITC/propidium iodide staining-based FACS analysis (reference value: 9.8 +/- 2.2%); type: functional
# B16-F10 [8] = test: Induction of apoptosis in mouse B16F10 cells assessed as early apoptotic cells at 2 X IC50 after 72 hrs by annexin V-FITC/propidium iodide staining-based FACS analysis (reference value: 3.9 +/- 0.4%); type: functional
# B16-F10 [9] = test: Induction of apoptosis in mouse B16F10 cells assessed as early apoptotic cells at IC50 after 72 hrs by annexin V-FITC/propidium iodide staining-based FACS analysis (reference value: 3.9 +/- 0.4%); type: functional
# B16-F10 [10] = test: Induction of apoptosis in mouse B16F10 cells assessed as normal cells at IC50 after 72 hrs by annexin V-FITC/propidium iodide staining-based FACS analysis (reference value: 77.9 +/- 1.5%); type: functional
# B16-F10 [11] = test: Cytotoxicity against mouse B16F10 cells after 72 hrs by MTT assay; type: functional, cell-based; conditions: B16-F10, 72 h
# How it was run: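 B16F10 cells (DMEM, 2 mM glutamine, 10% heat-inactivated FCS, penicillin/streptomycin; subconfluent) seeded at 11·10^3 per well and exposed to 0–80 µg/mL for 72 h. Compounds were diluted from a 10 mg/mL stock in 50% DMSO/PBS. MTT 0.5 mg/mL for 2 h, formazan dissolved in DMSO, absorbance at 550 nm. Viability is relative to untreated controls; IC50 from four assays of six replicates, mean ± S.E.M.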
# B16-F10 [12] = test: Induction of apoptosis in mouse B16F10 cells assessed as normal cells at 2 X IC50 after 72 hrs by annexin V-FITC/propidium iodide staining-based FACS analysis (reference value: 77.9 +/- 1.5%); type: functional
# Protease = Protease (Human immunodeficiency virus 1, UniProt Q9YQ12); test: Inhibition of HIV1 recombinant protease expressed in Escherichia coli using Abz-Ala-Arg-Val-Nle-Tyr(NO2)-Glu-Ala-Nle-NH2 as substrate by FRET assay
# Chain of Protease (Q9YQ12 whole entry): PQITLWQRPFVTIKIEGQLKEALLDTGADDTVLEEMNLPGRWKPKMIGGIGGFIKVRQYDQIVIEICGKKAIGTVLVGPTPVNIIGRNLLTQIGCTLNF
compound,measurement,setting,value
CC1(C)CC[C@]2(C(=O)OCc3ccccc3)CC[C@]3(C)C(=CC[C@@H]4[C@@]5(C)CC[C@H](OC(=O)CCC(=O)O)C(C)(C)[C@@H]5CC[C@]43C)[C@@H]2C1,Activity,B16-F10 [1],inactive
same,Activity,B16-F10 [2],0.7%
same,Activity,B16-F10 [3],11.1%
same,Activity,B16-F10 [4],91.6%
same,Activity,B16-F10 [5],72.1%
same,Activity,B16-F10 [6],17.6%
same,Activity,B16-F10 [7],55.5%
same,Activity,B16-F10 [8],74%
same,Activity,B16-F10 [9],16.6%
same,Activity,B16-F10 [10],16.9%
same,IC50,B16-F10 [11],23.2 µM
same,Activity,B16-F10 [12],7.7%
CC1(C)CC[C@]2(C(=O)O)CC[C@]3(C)C(=CC[C@@H]4[C@@]5(C)CC[C@H](OC(=O)c6ccccc6C(=O)O)C(C)(C)[C@@H]5CC[C@]43C)[C@@H]2C1,IC50,Protease,0.31 µM
CC1(C)CC[C@]2(C(=O)OCc3ccccc3)CC[C@]3(C)C(=CC[C@@H]4[C@@]5(C)C[C@@H](OC(=O)CCC(=O)O)[C@H](OC(=O)CCC(=O)O)C(C)(C)[C@@H]5CC[C@]43C)[C@@H]2C1,IC50,Protease,5.2 µM
CC(=O)O[C@@H]1C[C@]2(C)[C@H]3CC=C4[C@@H]5CC(C)(C)CC[C@]5(C(=O)OCc5ccccc5)CC[C@@]4(C)[C@]3(C)CC[C@H]2C(C)(C)[C@H]1O,Activity,B16-F10 [1],Active
same,Activity,B16-F10 [2],0.6%
same,Activity,B16-F10 [3],1.2%
same,Activity,B16-F10 [4],98.4%
same,Activity,B16-F10 [5],86%
same,Activity,B16-F10 [6],27.1%
same,Activity,B16-F10 [7],20%
same,Activity,B16-F10 [8],71.3%
same,Activity,B16-F10 [9],66%
same,Activity,B16-F10 [10],12.9%
same,IC50,B16-F10 [11],39.6 µM
same,Activity,B16-F10 [12],1.1%
CC(C)(CC(=O)O)CC(=O)O[C@H]1CC[C@]2(C)[C@H]3CC=C4[C@@H]5CC(C)(C)CC[C@]5(C(=O)O)CC[C@@]4(C)[C@]3(C)CC[C@H]2C1(C)C,IC50,Protease,0.7 µM
CC1(C)CC[C@]2(C(=O)O)CC[C@]3(C)C(=CC[C@@H]4[C@@]5(C)C[C@@H](OC(=O)c6ccccc6C(=O)O)[C@H](O)C(C)(C)[C@@H]5CC[C@]43C)[C@@H]2C1,IC50,Protease,14.2 µM
CC1(C)CC[C@]2(C(=O)O)CC[C@]3(C)C(=CC[C@@H]4[C@@]5(C)CC[C@H](OC(=O)CCCC(=O)O)C(C)(C)[C@@H]5CC[C@]43C)[C@@H]2C1,IC50,Protease,0.56 µM
CC1(C)CC[C@]2(C(=O)OCc3ccccc3)CC[C@]3(C)C(=CC[C@@H]4[C@@]5(C)C[C@@H](OC(=O)c6ccccc6C(=O)O)[C@H](OC(=O)c6ccccc6C(=O)O)C(C)(C)[C@@H]5CC[C@]43C)[C@@H]2C1,IC50,Protease,1.9 µM
CC(C)(CC(=O)O)CC(=O)O[C@@H]1C[C@]2(C)[C@H]3CC=C4[C@@H]5CC(C)(C)CC[C@]5(C(=O)O)CC[C@@]4(C)[C@]3(C)CC[C@H]2C(C)(C)[C@H]1O,IC50,Protease,14.3 µM
CC1(C)CC[C@]2(C(=O)O)CC[C@]3(C)C(=CC[C@@H]4[C@@]5(C)C[C@@H](O)[C@H](O)C(C)(C)[C@@H]5CC[C@]43C)[C@@H]2C1 [MASLINIC ACID],Activity,B16-F10 [2],2%
same,Activity,B16-F10 [3],11.7%
same,Activity,B16-F10 [4],89.8%
same,Activity,B16-F10 [5],74.9%
same,Activity,B16-F10 [6],21%
same,Activity,B16-F10 [7],54.2%
same,Activity,B16-F10 [8],68.8%
same,Activity,B16-F10 [9],20.8%
same,Activity,B16-F10 [10],10.9%
same,IC50,B16-F10 [11],36.2 µM
same,Activity,B16-F10 [12],8.3%
same,IC50,Protease,62.7 µM
CCCCCC(=O)O[C@@H]1C[C@]2(C)[C@H]3CC=C4[C@@H]5CC(C)(C)CC[C@]5(C(=O)OCc5ccccc5)CC[C@@]4(C)[C@]3(C)CC[C@H]2C(C)(C)[C@H]1OC(=O)CCCCC,IC50,Protease,150 µM
CCCCCCCCCCCC(=O)O[C@@H]1C[C@]2(C)[C@H]3CC=C4[C@@H]5CC(C)(C)CC[C@]5(C(=O)OCc5ccccc5)CC[C@@]4(C)[C@]3(C)CC[C@H]2C(C)(C)[C@H]1OC(=O)CCCCCCCCCCC,IC50,Protease,73 µM
CCCC(=O)O[C@@H]1C[C@]2(C)[C@H]3CC=C4[C@@H]5CC(C)(C)CC[C@]5(C(=O)OCc5ccccc5)CC[C@@]4(C)[C@]3(C)CC[C@H]2C(C)(C)[C@H]1O,IC50,Protease,226 µM
CC1(C)CC[C@]2(C(=O)OCc3ccccc3)CC[C@]3(C)C(=CC[C@@H]4[C@@]5(C)C[C@@H](O)[C@H](O)C(C)(C)[C@@H]5CC[C@]43C)[C@@H]2C1 [BENZYL MASLINATE],Activity,B16-F10 [2],0.1%
same,Activity,B16-F10 [3],0.3%
same,Activity,B16-F10 [4],88.4%
same,Activity,B16-F10 [5],94.7%
same,Activity,B16-F10 [6],2.2%
same,Activity,B16-F10 [7],10.6%
same,Activity,B16-F10 [8],86.2%
same,Activity,B16-F10 [9],84.2%
same,Activity,B16-F10 [10],5%
same,IC50,B16-F10 [11],19 µM
same,Activity,B16-F10 [12],11.3%
CC1(C)CC[C@]2(C(=O)OCc3ccccc3)CC[C@]3(C)C(=CC[C@@H]4[C@@]5(C)C[C@@H](OC(=O)CCCC(=O)O)[C@H](OC(=O)CCCC(=O)O)C(C)(C)[C@@H]5CC[C@]43C)[C@@H]2C1,IC50,Protease,3.9 µM
CC1(C)CC[C@]2(C(=O)O)CC[C@]3(C)C(=CC[C@@H]4[C@@]5(C)CC[C@H](O)C(C)(C)[C@@H]5CC[C@]43C)[C@@H]2C1 [OLEANOLIC_ACID],Activity,B16-F10 [2],8.7%
same,Activity,B16-F10 [3],10.1%
same,Activity,B16-F10 [4],41.5%
same,Activity,B16-F10 [5],44.6%
same,Activity,B16-F10 [6],12.4%
same,Activity,B16-F10 [7],28.2%
same,Activity,B16-F10 [8],29.1%
same,Activity,B16-F10 [9],16.4%
same,Activity,B16-F10 [10],44.9%
same,IC50,B16-F10 [11],106 µM
same,Activity,B16-F10 [12],49.8%
same,IC50,Protease,57.7 µM
CC1(C)CC[C@]2(C(=O)O)CC[C@]3(C)C(=CC[C@@H]4[C@@]5(C)C[C@@H](OC(=O)CCCC(=O)O)[C@H](O)C(C)(C)[C@@H]5CC[C@]43C)[C@@H]2C1,IC50,Protease,3.2 µM
CC1(C)CC[C@]2(C(=O)OCc3ccccc3)CC[C@]3(C)C(=CC[C@@H]4[C@@]5(C)C[C@@H](OC(=O)CCC(=O)O)[C@H](O)C(C)(C)[C@@H]5CC[C@]43C)[C@@H]2C1,IC50,Protease,15.6 µM
CC(C)(CC(=O)O)CC(=O)O[C@@H]1C[C@]2(C)[C@H]3CC=C4[C@@H]5CC(C)(C)CC[C@]5(C(=O)O)CC[C@@]4(C)[C@]3(C)CC[C@H]2C(C)(C)[C@H]1OC(=O)CC(C)(C)CC(=O)O,IC50,Protease,27.5 µM
CC1(C)CC[C@]2(C(=O)OCc3ccccc3)CC[C@]3(C)C(=CC[C@@H]4[C@@]5(C)CC[C@H](O)C(C)(C)[C@@H]5CC[C@]43C)[C@@H]2C1,Activity,B16-F10 [2],4.1%
same,Activity,B16-F10 [3],4.3%
same,Activity,B16-F10 [4],41.6%
same,Activity,B16-F10 [5],27.8%
same,Activity,B16-F10 [6],18.6%
same,Activity,B16-F10 [7],12.2%
same,Activity,B16-F10 [8],23%
same,Activity,B16-F10 [9],15.6%
same,Activity,B16-F10 [10],67.9%
same,IC50,B16-F10 [11],52.2 µM
same,Activity,B16-F10 [12],54.3%
CC1(C)CC[C@]2(C(=O)O)CC[C@]3(C)C(=CC[C@@H]4[C@@]5(C)C[C@@H](OC(=O)CCCC(=O)O)[C@H](OC(=O)CCCC(=O)O)C(C)(C)[C@@H]5CC[C@]43C)[C@@H]2C1,IC50,Protease,1.4 µM
CC1(C)CC[C@]2(C(=O)O)CC[C@]3(C)C(=CC[C@@H]4[C@@]5(C)C[C@@H](OC(=O)CCC(=O)O)[C@H](OC(=O)CCC(=O)O)C(C)(C)[C@@H]5CC[C@]43C)[C@@H]2C1,IC50,Protease,1.9 µM
CC1(C)CC[C@]2(C(=O)O)CC[C@]3(C)C(=CC[C@@H]4[C@@]5(C)C[C@@H](OC(=O)c6ccccc6C(=O)O)[C@H](OC(=O)c6ccccc6C(=O)O)C(C)(C)[C@@H]5CC[C@]43C)[C@@H]2C1,IC50,Protease,2.3 µM
CC1(C)CC[C@]2(C(=O)O)CC[C@]3(C)C(=CC[C@@H]4[C@@]5(C)C[C@@H](OC(=O)CCC(=O)O)[C@H](O)C(C)(C)[C@@H]5CC[C@]43C)[C@@H]2C1,IC50,Protease,3.5 µM
CCCC(=O)O[C@@H]1C[C@]2(C)[C@H]3CC=C4[C@@H]5CC(C)(C)CC[C@]5(C(=O)O)CC[C@@]4(C)[C@]3(C)CC[C@H]2C(C)(C)[C@H]1OC(=O)CCC,IC50,Protease,31.2 µM
